One experiment has as its system Heart. Kind of experiment: Coronaroconstriction in Wistar rat heart Langendorff preparations at 1 uM. In kind it is functional, tissue-based.
Experiment [1] is described as follows: Vasoconstriction effect in Wistar rat caudal artery. In kind it is functional, tissue-based. In short, it runs like this:
(§1)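 Endothelium-denuded rat caudal artery rings; denudation was confirmed by absence of carbamylcholine-induced relaxation. Cumulative concentration–response curves were run over 0.1–50 µM. Contractions were expressed as a percentage of the 90 mM KCl-induced contraction. Values are mean of at least 4 rings.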

Experiment [2] can be described thus: Vasoconstriction effect in Wistar rat caudal artery relative to KCl. The class given is functional, tissue-based. Put shortly: as §1
In experiment [3] the test system is Liver. As to the kind of experiment: Stimulation of mitochondrial permeability transition measured by Ca2+ retention capacity of Wistar Albino rat liver mitochondria at 50 uM. The class given is functional. Put shortly: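 Liver mitochondria from Albino Wistar rats, isolated by differential centrifugation and suspended in Tris/HCl pH 7.4 with 0.25 M sucrose and 0.1 mM EGTA. Only preparations with RCR ≥ 3.0 (Clark electrode, succinate, 25 °C) were used. MPT was induced by Ca2+ at 25 °C in medium of 200 mM sucrose, 10 mM Tris–MOPS, 10 µM EGTA–Tris, 1 mM Pi, 0.5 µg/mL oligomycin, 5 mM succinate, 2 µM rotenone, pH 7.4.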

Experiment [4] concerns Liver. As to the kind of experiment: Stimulation of mitochondrial permeability transition measured by Ca2+ retention capacity of mouse liver mitochondria. The class given is functional.
The test system of experiment [5] is Rattus norvegicus. As to the kind of experiment: Toxicity in Wistar rat assessed as death at 20 mg/kg, ip after 1 hr. Further details: dose 20 mg/kg. The class given is functional, organism-based.
The next experiment has as its system Aorta. As to the kind of experiment: Vasodilation activity assessed as inhibition of KCl-induced contraction in Wistar rat aorta at 50 uM. In kind it is functional. Put shortly: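 Rat aortic rings were contracted with 90 mM KCl with and without a maximal concentration of compound. Inhibition was calculated as 100 × (C − AC)/C, where C and AC are the contractile effects in milligrams with KCl alone and with compound.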

Experiment [6] has as its system Rattus norvegicus. As to the kind of experiment: Toxicity in Wistar rat assessed as death at 40 mg/kg, ip after 1 hr. The class given is functional, organism-based. More on the design: dose 40 mg/kg. Put shortly:
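Four male Wistar rats (150–250 g) per compound. Drug was dissolved in DMSO at 40 mg/kg and injected intraperitoneally. Animals were kept in a quiet room and watched every 15 min for early signs of toxicity. Four rats given solvent alone served as controls.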

In ChEMBL document CHEMBL1143018, “Synthesis and activity studies of analogues of the rat selective toxicant norbormide” (Bioorg Med Chem, 2007) one finds Activity, EC50 and inhibition data, which are given here for 13 molecules.

The structures appear in SMILES notation. The source made the active and inactive calls. The calls are words filed in the database; no cut-off is given here.

As to `C=C(c1ccccc1)c1ccccn1`, the outcome with Heart and in the experiment with Liver [4] was inactive. Also, the EC50 (usually the midpoint of the concentration-response curve) in experiment [1] turned out to be 11 µM. For the same molecule, the Activity in experiment [2] was 185%; in the experiment with Rattus norvegicus [5], “Not toxic”. Moreover, in the experiment on Liver [3], the outcome was Active.

`O=C1CCC(=O)N1`: in the experiment with Heart, the result was inactive.

Take `O=C1NC(=O)[C@H]2C3C=C(C(O)(c4ccccc4)c4ccccn4)C(C3=C(c3ccccc3)c3ccccc3)[C@@H]12` (stereo not given in full): the result in the experiment on Heart was inactive. Further, the inhibition (as a rule, the percentage by which the read-out fell short of the control) at 50 µM in the experiment with Aorta was found to be 31%.

With `CC(O)(c1ccccc1)c1ccccn1` (stereo not given), the outcome in the experiment on Heart was inactive.

Turning to `O=C1NC(=O)[C@H]2C3C=CC(C3)[C@@H]12`, the result with Heart was inactive.

On to `OC(C1=CC2CCC1C2)(c1ccccc1)c1ccccn1` (mixture of isomers), for which, in the experiment on Heart, the outcome was inactive. The inhibition at 50 µM in the experiment with Aorta is 69%. In addition, in the experiment on Rattus norvegicus [5], the Activity entry is “Not toxic”.

As to `O=C1NC(=O)[C@H]2C3C(C(O)(c4ccccc4)c4ccccn4)=CC(C3=C(c3ccccc3)c3ccccc3)[C@@H]12` (stereo not given in full), the outcome with Heart was Active. Moreover, the inhibition at 50 µM with Aorta stood at 42%. For the same molecule, a half-maximal effect in experiment [1] (EC50) was put at 4.2 µM. Besides, the figures for the Activity (in experiment [2]; in the experiment on Rattus norvegicus [6]) were 185% and “Toxic”, respectively.

As for `O=C1NC(=O)[C@H]2C3C=C(C(O)(c4ccccc4)c4ccccn4)C(C3)[C@@H]12` (stereo not given in full), the outcome in the experiment with Heart was inactive.

Take `O=C1NC(=O)C2C3C(C(O)(c4ccccc4)c4ccccn4)=CC(/C3=C(/c3ccccc3)c3ccccn3)C12` (stereo not given): in the experiment with Heart, the result was Active. In addition, in the experiment with Aorta, the inhibition at 50 µM was 64%. Further, the EC50 in experiment [1] is 1 µM. Also, the Activity in experiment [2] is 209%; in the experiment on Rattus norvegicus [5], “Toxic”.

As for `O=C1NC(=O)C2C3OC(C=C3C(O)(c3ccccc3)c3ccccn3)C12` (stereo not given), the result in the experiment on Heart was inactive.

As to `O=C1NC(=O)C2C3C=CC(C3=C(c3ccccc3)c3ccccn3)C12` (stereo not given), the result in the experiment on Heart was inactive. In experiment [1], a half-maximal effect (EC50) was put at 7.8 µM. The Activity in experiment [2] is 193%; with Rattus norvegicus [5], “Not toxic”. Moreover, the result in the experiment with Liver [3] was Active.

For `O=C1NC(=O)[C@H]2C3CC(C=C3C(O)(c3ccccc3)c3ccccn3)[C@@H]12` (stereo not given in full), the outcome with Heart was inactive.

As for `OC(C1=CC2CCC1/C2=C(\c1ccccc1)c1ccccn1)(c1ccccc1)c1ccccn1` (mixture of isomers), the result in the experiment with Heart was inactive. For the same molecule, the inhibition at 50 µM in the experiment on Aorta turned out to be 60%. Also, the Activity result in the experiment with Rattus norvegicus [5] was “Not toxic”.
